Calls of active or inactive are those of the source. The calls are words filed in the database; no cut-off is given here.

In ChEMBL document CHEMBL5032534, “COUPY Coumarins as Novel Mitochondria-Targeted Photodynamic Therapy Anticancer Agents” (J Med Chem, 2021) one finds Activity and Drug uptake data, which are given here for two compounds.

In data set [1] the test system is HeLa. The data set can be described thus: Effect on cell cycle distribution in human HeLa cells assessed as reduction in G1 phase population at 5 uM preincubated for 30 mins in dark followed by light irradiation for 1 hr by RNase/propidium iodide staining based FACS analysis. The format is functional. The conditions noted are these: time 1.5 hrs. The method, boiled down:
(§1)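 HeLa cells were seeded at 1.5 × 10^5/well and treated for 0.5 h, with or without 1 h visible-light irradiation, followed by 24 h recovery. Cells were fixed in ice-cold 70% ethanol for 1 h and stained with PI (40 μg/mL) plus RNase (1 μg/mL) for 30 min at 310 K. Analysis was by flow cytometry in the FL2-A channel. At least two independent experiments, n = 3.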
A general note: In flow cytometry, cells or beads pass a laser one at a time.

Data set [2] deals with HeLa. The data set can be described thus: Induction of apoptosis in human HeLa cells assessed as increase in necrotic cells at 5 uM incubated for 30 mins in dark measured after 24 hrs by Annexin V-FITC/ Propidium iodide staining based flow cytometry analysis. The format is functional, cell-based. The conditions noted are these: time 24.5 hrs. The method, boiled down:
(§2)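 HeLa cells were seeded at 1.5 × 10^5/well overnight and treated for 0.5 h, with or without 1 h visible-light irradiation, followed by 24 h recovery. Cells were trypsinized, resuspended in binding buffer, labelled with FITC-Annexin V and propidium iodide for 15 min at room temperature in the dark, and analysed by flow cytometry. Cisplatin (30 μM) served as positive control.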

The test system of data set [3] is HeLa. The data set can be described thus: Induction of ROS generation in human HeLa cells at 5 uM incubated for 1 hr in dark followed by irradiation with visible light for 1 hr under hypoxic condition in presence of NaPyr by DCFH-DA staining based flow cytometric analysis. The note with it: time 2.0 hrs. It is filed as functional, cell-based. The method, boiled down:
(§3)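 HeLa cells were seeded at 2 × 10^4/well for 24 h under 21% or 2% O2. They were co-treated with 5 μM compound plus a scavenger, which stayed present throughout: NAC 5 mM, NaN3 5 mM, mannitol 50 mM, tiron 5 mM, sodium pyruvate 10 mM or Trolox 0.1 mM. Cells were held 1 h dark, then 1 h under visible light, stained 30 min with 10 μM DCFH-DA, trypsinized and analysed by flow cytometry. At least two independent experiments, n = 3.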

Data set [4] concerns HeLa. The data set can be described thus: Induction of ROS generation in human HeLa cells at 5 uM incubated for 1 hr in dark followed by irradiation with visible light for 1 hr under hypoxic condition in presence of 5 mM NAC by DCFH-DA staining based flow cytometric analysis. The note with it: time 2.0 hrs. It is filed as functional, cell-based. The method, boiled down:
as §3

For data set [5], the system named is HeLa. The data set can be described thus: Effect on cell cycle distribution in human HeLa cells at 5 uM incubated for 30 mins in dark by RNase/propidium iodide staining based FACS analysis. The format is functional. The method, boiled down:
as §1

The subject of data set [6] is HeLa. The data set can be described thus: Induction of ROS generation in human HeLa cells at 5 uM incubated for 1 hr in dark followed by irradiation with visible light for 1 hr under hypoxic condition in presence of NaN3 by DCFH-DA staining based flow cytometric analysis. It is filed as functional, cell-based. The note with it: time 2.0 hrs. The method, boiled down:
as §3

In data set [7] the test system is HeLa. Kind of data set: Induction of mitochondrial membrane potential loss in human HeLa cells at 5 uM measured after 24 hrs by JC-1 dye-based flow cytometric analysis. It is filed as functional, cell-based. The method, boiled down:
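HeLa cells were seeded at 1.5 × 10^5 in 12-well plates for 24 h and treated for 24 h. Vehicle control held 0.4% DMSO and antimycin A (50 μM) served as positive control. Cells were stained with JC-1 (1 μM, 20 min) and analysed by flow cytometry (10^4 events; ex 488 nm; green 530 nm and red 585 nm channels). At least two independent experiments.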

The subject of data set [8] is HeLa. The data set can be described thus: Induction of ROS generation in human HeLa cells at 5 uM incubated for 1 hr in dark followed by irradiation with visible light for 1 hr under normoxic condition in presence of Trolox by DCFH-DA staining based flow cytometric analysis. It is filed as functional, cell-based. The conditions noted are these: time 2.0 hrs. The method, boiled down: as §3

In data set [9] the test system is HeLa. The data set can be described thus: Induction of autophagy in human HeLa cells assessed as increase in MDC-positive autophagic vesicles at 5 uM preincubated for 30 mins followed by light irradiation for 1 hr and further incubated for 6 hrs in drug-free medium by MDC staining based confocal microscopic analysis. The note with it: time 1.5 hrs. The format is functional, cell-based. The method, boiled down: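 HeLa cells were seeded at 1.5 × 10^4 cells/cm2 in chamber slides and given 0.5 h compound incubation, then 1 h visible-light irradiation. Medium was replaced for a 6 h recovery. Cells were stained with monodansylcadaverine (0.05 mM in PBS, 10 min, 310 K) and imaged by confocal microscopy (ex 405 nm). Vacuoles were counted in at least 10 cells from two experiments. Controls were starvation in EBSS for 2 h and resveratrol 50 μM for 2 h.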

Data set [10] deals with HeLa. Kind of data set: Induction of ROS generation in human HeLa cells at 5 uM incubated for 1 hr in dark followed by irradiation with visible light for 1 hr under hypoxic condition in presence of Trolox by DCFH-DA staining based flow cytometric analysis. The format is functional, cell-based. The note with it: time 2.0 hrs. The method, boiled down: as §3
A short description of data set [11]: Drug uptake in mitochondria of human HeLa cells assessed as drug accumulation at 0.5 uM measured after 30 mins by confocal microscopic analysis. The format is ADME. The note with it: 0.5 h. The method, boiled down:
(§4)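 HeLa cells in high-glucose DMEM with 10% fetal calf serum were seeded on glass-bottom dishes for 24 h, then loaded with compound for 30 min at 37 °C. They were washed three times with DPBS and kept in phenol-red-free low-glucose DMEM. Live cells were imaged by confocal microscopy at 37 °C with 5% CO2, excited at 561 nm, with emission collected from 570 to 670 nm.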

Data set [12] deals with HeLa. Kind of data set: Induction of ROS generation in human HeLa cells at 5 uM incubated for 1 hr in dark followed by irradiation with visible light for 1 hr under normoxic condition in presence of 5 mM NAC by DCFH-DA staining based flow cytometric analysis. The format is functional, cell-based. The note with it: time 2.0 hrs. The method, boiled down: as §3
The subject of data set [13] is HeLa. The data set can be described thus: Induction of autophagy in human HeLa cells […] pretreated with wortmannin for 1 hr followed by irradiation schedule for 1 hr by MDC staining based confocal microscopic analysis. The format is functional.
For data set [14], the system named is HeLa. Kind of data set: Induction of apoptosis in human HeLa cells assessed as increase in early apoptotic cells at 5 uM preincubated for 30 mins in dark followed by irradiation for 1 hr and measured after 24 hrs by Annexin V-FITC/ Propidium iodide staining based flow cytometry analysis. The format is functional, cell-based. The conditions noted are these: time 25.5 hrs. The method, boiled down:
as §2

In data set [15] the test system is HeLa. The data set can be described thus: Induction of superoxide anion generation in human HeLa cells assessed as increase in DHE fluorescence at 5 uM incubated for 1 hr in dark followed by irradiation with visible light for 1 hr under hypoxic condition in presence of tiron by DHE staining based flow cytometric analysis. The conditions noted are these: time 2.0 hrs.

A short description of data set [16]: Induction of singlet oxygen generation in air-saturated DCM solution assessed as reduction in 1,3-diphenylisobenzofuran absorption irradiated with 505 nanometer green light by DPBF-based assay. The format is functional.
Data set [17] relates to HeLa. The data set can be described thus: Induction of ROS generation in human HeLa cells assessed as increase in intracellular ROS level at 5 uM incubated for 1 hr in dark followed by irradiation with visible light for 1 hr under hypoxic condition by DCFH-DA staining based flow cytometric analysis. The format is functional, cell-based. The conditions noted are these: time 2.0 hrs. The method, boiled down: as §3

The nature of data set [18]: Drug uptake in human HeLa cells at 0.5 uM incubated for 30 mins by confocal microscopic analysis. The format is ADME, cell-based. The note with it: 0.5 h. The method, boiled down: as §4
The nature of data set [19]: Drug uptake in nucleolus of human HeLa cells assessed as drug accumulation at 0.5 uM measured after 30 mins by confocal microscopic analysis. It is filed as ADME, subcellular. The conditions noted are these: 0.5 h. The method, boiled down:
as §4

The nature of data set [20]: Drug uptake in human HeLa cells at 5 uM incubated for 30 mins by confocal microscopic analysis. It is filed as ADME, cell-based. The note with it: 0.5 h. The method, boiled down: as §4
Data set [21] can be described thus: Drug uptake in nucleolus of human HeLa cells assessed as drug accumulation at 5 uM measured after 30 mins by confocal microscopic analysis. The conditions noted are these: 0.5 h. It is filed as ADME, subcellular. The method, boiled down: as §4
The nature of data set [22]: Drug uptake in mitochondria of human HeLa cells assessed as drug accumulation at 5 uM measured after 30 mins by confocal microscopic analysis. It is filed as ADME. The conditions noted are these: 0.5 h. The method, boiled down: as §4

For `CCN(CC)c1ccc2c(c1)O/C(=C(/C#N)c1cc[n+](C)cc1)C=C2C`, the result in data set [1], in [2], in data set [3], in data set [6], in data set [9] and in [10] was Active. For the same compound, the outcome in data set [14], in [15] and in data set [16] was Active. Moreover, the result in data set [4], in data set [5], in [7], in data set [8], in data set [12] and in data set [13] was inactive. In addition, the outcome in [17] was inactive. Further, the Drug uptake result in [11], in [18] and in data set [19] was “Active” throughout.

`CCN(CC)c1ccc2c(c1)O/C(=C(/C#N)c1ccncc1)C=C2C`: the Drug uptake result in data set [20] was “Active”; in data set [21], “Active”; in [22], “Not Active”.
